# Reference: ChEMBL document CHEMBL4359864, “The synthesis and in vitro biological evaluation of novel fluorinated tetrahydrobenzo[j]phenanthridine-7,12-diones against Mycobacterium tuberculosis” (Eur J Med Chem, 2019)
# Legend:
# [1] = Antimycobacterial activity against Mycobacterium avium subsp. avium ATCC 25291 by resazurin dye based fluorimetric assay; type: functional
# How it was run: (§1)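 Resazurin microtiter method as for the bacterial panel. Mycobacteria grown in 7H9 with 10% OADC and 0.5% glycerol; for BCG, 0.05% Tween 80 replaced the glycerol. Cultures were sonicated and needle-passed to single cells. Incubation at 37°C, or 32°C for M. marinum. Fluorescence read at ex 550/em 590 nm; mean of triplicates.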
# Mycobacterium marinum = experiment: Antimycobacterial activity against Mycobacterium marinum NCTC 2275 by resazurin dye based fluorimetric assay; type: functional, organism-based; how it was run: as §1
# CYP450 [2] = molecular target: T1, CYP450 (Homo sapiens, UniProt P04798+P05177+P05181+P08684+P10632+P10635+P11509+P11712+P13584+P20813+P20815+P20853+P24462+P24903+P33260+P33261+P51589+P78329+P98187+Q02928+Q08477+Q16678+Q16696+Q5TCH4+Q6VVX0+Q7Z449+Q8TAV3+Q96SQ9+Q9HB55); experiment: Microsomal stability in human liver microsomes assessed as CYP450-mediated metabolism by measuring compound remaining at 5 uM and measured for 60 mins in presence of NADPH by UPLC-MS/MS analysis (reference value: 100%); type: ADME; details: read-out: Stability
# How it was run: (§2)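 Compound at 5 µM with 0.5 mg/mL liver microsomes in PBS. Phase I was started with 1 mM NADPH; phase II used 2 mM UDPGA. Diclofenac served as reference. Samples taken at 0, 15, 30 and 60 min were quenched in ice-cold acetonitrile, centrifuged at 4°C and analysed by LC-MS. Mean of at least two replicates ± SD.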
# Pseudomonas aeruginosa = experiment: Antibacterial activity against Pseudomonas aeruginosa ATCC 9027 incubated for 24 hrs by resazurin dye based fluorimetric assay; type: functional, organism-based; details: ATCC 9027, 24 h
# How it was run: (§3)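 Resazurin microtiter assay: compounds from 10 mM DMSO stock, twofold serial dilutions from 64 µM final in growth medium, in triplicate. Inoculum from frozen glycerol stocks. Exposure 24 h, or 7 days for Mtb H37Ra (7H9 + 0.5% glycerol + 10% OADC). Then 0.01% resazurin was added and plates were incubated at 37°C until pink. Fluorescence read at ex 550/em 590 nm; mean of triplicates.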
# [3] = test system: Mycobacterium tuberculosis; experiment: Antimycobacterial activity against Mycobacterium tuberculosis H37Ra lux incubated for 7 days by luminometric assay; type: functional, organism-based; details: 168 h
# How it was run: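 Twofold serial dilutions in 7H9/OADC/glycerol, in triplicate, inoculated with a suspension of 10.000 RLU per mL. After 7 days, n-decanal (1% v/v in ethanol) was added and luminescence read. IC50 and MIC (90% growth reduction) were derived from the mean of triplicates.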
# UGT [4] = experiment: Microsomal stability in mouse liver microsomes assessed as UGT-mediated metabolism by measuring compound remaining at 5 uM and measured for 15 mins in presence of UDPGA by UPLC-MS/MS analysis (reference value: 100%); type: ADME; details: read-out: Stability; how it was run: as §2
# UGT [5] = molecular target: T2, UGT (Homo sapiens, UniProt O60656+O75310+O75795+P06133+P0DTE4+P0DTE5+P16662+P19224+P22309+P22310+P35503+P35504+P36537+P54855+Q6UWM9+Q9BY64+Q9HAW7+Q9HAW8+Q9HAW9); experiment: Microsomal stability in human liver microsomes assessed as UGT-mediated metabolism by measuring compound remaining at 5 uM and measured for 30 mins in presence of UDPGA by UPLC-MS/MS analysis (reference value: 100%); type: ADME; details: read-out: Stability; how it was run: as §2
# [6] = Cytotoxicity against mouse J774A.1 cells assessed as reduction in cell viability incubated for 24 hrs by neutral red uptake assay; type: cell-based, J774.A1
# How it was run: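 J774A.1 cells in DMEM + 10% iFCS, 37°C, 5% CO2, seeded at 40.000 cells/well and left overnight. Twofold dilutions from 128 µM final; 24 h exposure. Neutral red uptake for 3 h, dye extracted with 1:1 ethanol/acetic acid, OD read at 530 nm (reference 620 nm). CC50 = 50% reduction in uptake; mean of triplicates.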
# CYP450 [7] = experiment: Microsomal stability in mouse liver microsomes assessed as CYP450-mediated metabolism by measuring compound remaining at 5 uM and measured for 60 mins in presence of NADPH by UPLC-MS/MS analysis (reference value: 100%); type: ADME; details: read-out: Stability; how it was run: as §2
# UGT [8] = molecular target: T2, UGT; experiment: Microsomal stability in human liver microsomes assessed as UGT-mediated metabolism by measuring compound remaining at 5 uM and measured for 60 mins in presence of UDPGA by UPLC-MS/MS analysis (reference value: 100%); type: ADME; details: read-out: Stability; how it was run: as §2
# CYP450 [9] = molecular target: T1, CYP450; experiment: Microsomal stability in human liver microsomes assessed as CYP450-mediated metabolism by measuring compound remaining at 5 uM and measured for 15 mins in presence of NADPH by UPLC-MS/MS analysis (reference value: 100%); type: ADME; details: read-out: Stability; how it was run: as §2
# Streptococcus pneumoniae = experiment: Antibacterial activity against Streptococcus pneumoniae ATCC BAA-334 incubated for 24 hrs by resazurin dye based fluorimetric assay; type: functional, organism-based; details: ATCC BAA-334, 24 h; how it was run: as §3
# CYP450 [10] = experiment: Microsomal stability in mouse liver microsomes assessed as CYP450-mediated metabolism by measuring compound remaining at 5 uM and measured for 30 mins in presence of NADPH by UPLC-MS/MS analysis (reference value: 100%); type: ADME; details: read-out: Stability; how it was run: as §2
# Escherichia coli = experiment: Antibacterial activity against Escherichia coli ATCC 8739 incubated for 24 hrs by resazurin dye based fluorimetric assay; type: functional, organism-based; details: ATCC 8739, ATCC 8739, 24 h; how it was run: as §3
# CYP450 [11] = experiment: Microsomal stability in mouse liver microsomes assessed as CYP450-mediated metabolism by measuring compound remaining at 5 uM and measured for 15 mins in presence of NADPH by UPLC-MS/MS analysis (reference value: 100%); type: ADME; details: read-out: Stability; how it was run: as §2
# UGT [12] = experiment: Microsomal stability in mouse liver microsomes assessed as UGT-mediated metabolism by measuring compound remaining at 5 uM and measured for 30 mins in presence of UDPGA by UPLC-MS/MS analysis (reference value: 100%); type: ADME; details: read-out: Stability; how it was run: as §2
# Staphylococcus aureus = experiment: Antibacterial activity against Staphylococcus aureus ATCC 6538 incubated for 24 hrs by resazurin dye based fluorimetric assay; type: functional, organism-based; details: ATCC 6538, 24 h; how it was run: as §3
# UGT [13] = experiment: Microsomal stability in mouse liver microsomes assessed as UGT-mediated metabolism by measuring compound remaining at 5 uM and measured for 60 mins in presence of UDPGA by UPLC-MS/MS analysis (reference value: 100%); type: ADME; details: read-out: Stability; how it was run: as §2
# [14] = test system: Mycobacterium tuberculosis; experiment: Antibacterial activity against Mycobacterium tuberculosis H37Ra ATCC 25177 incubated for 7 days by resazurin dye based fluorimetric assay; type: functional, organism-based; details: H37Ra ATCC 25177, 168 h; how it was run: as §3
# Klebsiella pneumoniae = experiment: Antibacterial activity against Klebsiella pneumoniae ATCC 13883 incubated for 24 hrs by resazurin dye based fluorimetric assay; type: functional, organism-based; details: ATCC 13883, 24 h; how it was run: as §3
# Enterococcus faecium = experiment: Antibacterial activity against Enterococcus faecium ATCC 19434 incubated for 24 hrs by resazurin dye based fluorimetric assay; type: functional, organism-based; details: ATCC 19434, 24 h; how it was run: as §3
# CYP450 [15] = molecular target: T1, CYP450; experiment: Microsomal stability in human liver microsomes assessed as CYP450-mediated metabolism by measuring compound remaining at 5 uM and measured for 30 mins in presence of NADPH by UPLC-MS/MS analysis (reference value: 100%); type: ADME; details: read-out: Stability; how it was run: as §2
# [16] = Selectivity index, ratio of […] for cytotoxicity against mouse J774A.1 cells; type: toxicity, cell-based; details: read-out: Selectivity Index
# UGT [17] = molecular target: T2, UGT; experiment: Microsomal stability in human liver microsomes assessed as UGT-mediated metabolism by measuring compound remaining at 5 uM and measured for 15 mins in presence of UDPGA by UPLC-MS/MS analysis (reference value: 100%); type: ADME; details: read-out: Stability; how it was run: as §2
SMILES,IC50 [1],IC50 (Mycobacterium marinum),"remaining at 1 h, 5 µM (CYP450 [2])",IC50 (Pseudomonas aeruginosa),IC50 [3],MIC90 [3],"remaining at 0.25 h, 5 µM (UGT [4])","remaining at 0.5 h, 5 µM (UGT [5])",CC50 at 24 h [6],"remaining at 1 h, 5 µM (CYP450 [7])","remaining at 1 h, 5 µM (UGT [8])","remaining at 0.25 h, 5 µM (CYP450 [9])",IC50 (Streptococcus pneumoniae),"remaining at 0.5 h, 5 µM (CYP450 [10])",IC50 (Escherichia coli),"remaining at 0.25 h, 5 µM (CYP450 [11])","remaining at 0.5 h, 5 µM (UGT [12])",IC50 (Staphylococcus aureus),"remaining at 1 h, 5 µM (UGT [13])",IC50 [14],also measured
COc1c(N2C[C@@H]3CCCN[C@@H]3C2)c(F)cc2c(=O)c(C(=O)O)cn(C3CC3)c12 [MOXIFLOXACIN],0.19 µM,0.14 µM,–,–,–,–,–,–,–,–,–,–,–,–,–,–,–,–,–,–,–
O=C1C2=C(C(=O)c3c1cnc1ccc(C(F)(F)F)cc31)C1CCC2C1 (configuration not stated),8.51 µM,45.5 µM,100%,> 64 µM,2.51 µM,9.23 µM,87%,74%,108 µM,100%,69%,100%,> 64 µM,100%,> 64 µM,100%,81%,> 64 µM,78%,2 to 4 µM,"IC50 (Klebsiella pneumoniae): > 64 µM; IC50 (Enterococcus faecium): > 64 µM; remaining at 0.5 h, 5 µM (CYP450 [15]): 100%; selectivity ratio [16]: 11.8; remaining at 0.25 h, 5 µM (UGT [17]): 100%"
O=C1C2=C(C(=O)c3c1cnc1cc(F)ccc31)C1CCC2C1 (configuration not stated),0.43 µM,3.22 µM,100%,> 64 µM,1.8 µM,10.2 µM,89%,76%,35.2 µM,100%,60%,100%,32 to 64 µM,100%,> 64 µM,100%,88%,> 64 µM,73%,1 to 2 µM,"IC50 (Klebsiella pneumoniae): > 64 µM; IC50 (Enterococcus faecium): > 64 µM; remaining at 0.5 h, 5 µM (CYP450 [15]): 100%; selectivity ratio [16]: 3.44; remaining at 0.25 h, 5 µM (UGT [17]): 79%"
NNC(=O)c1ccncc1 [ISONIAZID],–,–,–,–,0.11 µM,0.31 µM,–,–,–,–,–,–,–,–,–,–,–,–,–,< 0.25 µM,–
O=C1C2=C(C(=O)c3c1cnc1cc(C(F)(F)F)ccc31)C1CCC2C1 (configuration not stated),3.24 µM,9 µM,100%,> 64 µM,3.05 µM,7.95 µM,62%,63%,122 µM,100%,63%,100%,32 to 64 µM,100%,> 64 µM,100%,70%,> 64 µM,51%,2 to 4 µM,"IC50 (Klebsiella pneumoniae): > 64 µM; IC50 (Enterococcus faecium): > 64 µM; remaining at 0.5 h, 5 µM (CYP450 [15]): 100%; selectivity ratio [16]: 15.4; remaining at 0.25 h, 5 µM (UGT [17]): 71%"
CCn1cc(C(=O)O)c(=O)c2cc(F)c(N3CCNCC3)cc21 [NORFLOXACIN],–,–,–,> 0.5 µM,–,–,–,–,–,–,–,–,–,–,> 0.25 µM,–,–,–,–,–,–
